Test results: ChEMBL document CHEMBL1148331, “Aziridinyldinitrobenzamides: synthesis and structure-activity relationships for activation by E. coli nitroreductase” (J Med Chem, 2004)
Converted amounts (≈) assume the structure as drawn.

Assays:
[1] = Solubility in culture medium; format: physicochemical
Outline: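 Solubility limit (mM) determined in cell culture medium.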

[2] = Partition coefficient (logP); format: physicochemical; details: octanol/water
Outline: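 Partition measured between n-octanol and water.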

[3] = test system: EMT6; assay: Growth inhibitory potency against NTR-Transfected (nitroreductase) mouse mammary cell line known as EMT6-NTRpuro cell line; format: functional, cell-based
Outline: (§1)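 Log-phase cells were seeded in αMEM with 5% FBS at 50–800 cells/well and grown for 18 h. Prodrug was added from DMSO stock diluted in medium and left for 18 h, then washed out. Regrowth lasted 3 days for V79 and EMT6 lines and 4 days for WiDr and Skov3 lines. Cell density was read by sulforhodamine B staining. IC50 was interpolated as 50% of control absorbance on the same plate. Ratio = IC50 of parental (NTR-ve) line / IC50 of NTR-transfected line.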

[4] = test system: WiDr-NTR; assay: Growth inhibitory potency against NTR-Transfected (nitroreductase) human colon cell line known as WiDr-NTRneo cell line; format: functional, cell-based; outline: as §1
[5] = test system: V79; assay: Growth inhibitory potency against NTR-Transfected (nitroreductase) chinese hamster fibroblast known as V79-NTRpuro cell line; format: functional, cell-based; details: Cricetulus griseus; outline: as §1
[6] = test system: Mus musculus; assay: In vivo activity against WiDr-nitroreductase tumors in mice at a dose of 178 (umol/kg); 1/7; format: functional
[7] = test system: Mus musculus; assay: In vivo activity against WiDr-nitroreductase tumors in mice at a dose of 178 (umol/kg); 2/7; format: functional
[8] = test system: Mus musculus; assay: In vivo median growth delay against CD-1 nude mice bearing WiDr-nitroreductase tumors at a dose 178 (umol/kg); format: functional
[9] = Ratio of growth inhibition of NTR-transfected human colon cell line to that of parental cell line (IC50 (NTR-)/IC50 (NTR+); format: functional; outline: as §1
[10] = test system: SK-OV-3; assay: Ratio of growth inhibition of NTR-transfected human ovarian cell line to that of parental cell line (IC50 (NTR-)/IC50 (NTR+); format: functional; outline: as §1
[11] = test system: EMT6; assay: Ratio of growth inhibition of NTR-transfected mouse mammary cell line to that of parental cell line (IC50 (NTR-)/IC50 (NTR+); format: functional; outline: as §1
[12] = test system: SK-OV-3; assay: Growth inhibitory potency against NTR-Transfected (nitroreductase) human ovarian cell line known as SKOV3-NTR neo cell line; format: functional, cell-based; outline: as §1
[13] = test system: V79; assay: Effective concentration of 10% cell survival for activators in V79 MCL (multicellular layer) cocultures; format: functional, Cricetulus griseus
Outline: (§2)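 V79 multicellular layers were grown on collagen-coated microporous inserts for 3 days, stirred, under 5% CO2/air. Cocultures held 3% V79-NTRpuro activators and 97% V79oua targets; the other layers held targets only. Layers were exposed to prodrug over a concentration range for 5 h at 37 °C under 5% CO2/95% O2. Cells were then plated clonogenically in 1 mM ouabain (targets) or 15 µM puromycin (activators). After 6 days, colonies of more than 50 cells were counted and the concentration giving 10% survival was taken.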

[14] = test system: V79; assay: Effective concentration of 10% cell survival for targets in V79 MCL (multicellular layer) grown from targets; format: functional, Cricetulus griseus; outline: as §2
[15] = test system: V79; assay: Effective concentration of 10% cell survival for targets in V79 MCL (multicellular layer) cocultures; format: functional, Cricetulus griseus; outline: as §2
[16] = test system: Mus musculus; assay: In vivo activity against WiDr-nitroreductase tumors in mice at a dose of 750 (umol/kg); 0/7; format: functional
[17] = test system: Mus musculus; assay: In vivo activity against WiDr-nitroreductase tumors in mice at a dose of 750 (umol/kg); 1/7; format: functional
[18] = test system: Mus musculus; assay: In vivo median growth delay against CD-1 nude mice bearing WiDr-nitroreductase tumors at a dose 750 (umol/kg); format: functional
[19] = test system: Mus musculus; assay: In vivo activity against WiDr-nitroreductase tumors in mice at a dose of 200 (umol/kg); 31/53; format: functional
[20] = test system: Mus musculus; assay: In vivo activity against WiDr-nitroreductase tumors in mice at a dose of 200 (umol/kg); 12/53; format: functional
[21] = test system: Mus musculus; assay: In vivo median growth delay against CD-1 nude mice bearing WiDr-nitroreductase tumors at a dose 200 (umol/kg); format: functional
[22] = test system: WiDr; assay: Effective concentration of 10% cell survival for targets in WiDr MCL (multicellular layer) grown from targets; format: functional, Homo sapiens
Outline: (§3)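 WiDr multicellular layers were grown on collagen-coated inserts for 6 days. Cocultures held 10% WiDr-NTRneo activators and 90% WiDr targets; the other layers held targets only. Layers were exposed to prodrug over a range of concentrations for 5 h at 37 °C, stirred, under 5% CO2/95% O2. Cells were plated clonogenically, with activators selected in 0.3 mg/mL G418. After 14 days, colonies of more than 50 cells were counted and the concentration giving 10% survival was derived.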

[23] = test system: WiDr; assay: Effective concentration of 10% cell survival for targets in WiDr MCL (multicellular layer) cocultures; format: functional, Homo sapiens; outline: as §3
[24] = test system: WiDr; assay: Effective concentration of 10% cell survival for activators in WiDr MCL (multicellular layer) cocultures; format: functional, Homo sapiens; outline: as §3

SMILES | solubility [1] [µM] | logP ([2]; read-out: logP) | IC50 [3] [µM] | IC50 [4] [µM] | IC50 [5] [µM] | Ratio [9] | Ratio [10] | Ratio [11] | IC50 [12] [µM] | further results
NC(=O)c1cc(N2CC2)ccc1[N+](=O)[O-] | 3400 (≈ 704 µg/mL) | 0.7 | 67 | 89 | 81 | – | – | – | – | –
CS(=O)(=O)c1cc([N+](=O)[O-])c(N2CC2)cc1C(N)=O | 880 (≈ 251 µg/mL) | -0.41 | 3.6 | 26 | 8.8 | 33 | 160 | 125 | 6.3 | Cures [6]: 1; Deaths [7]: 2; Growth delay [8]: 17 days
CC(=O)CCNC(=O)c1cc(N2CC2)c([N+](=O)[O-])cc1[N+](=O)[O-] | 800 (≈ 258 µg/mL) | 0.56 | 0.31 | 2.6 | 0.33 | 63.6 | 270 | 1520 | 2.5 | Ac [13]: 20 µM; T [14]: 1900 µM; Tc [15]: 200 µM
NC(=O)c1cc([N+](=O)[O-])c(N2CC2)c([N+](=O)[O-])c1 | 40 (≈ 10.1 µg/mL) | 0.59 | > 20 | > 20 | > 20 | – | – | – | > 20 | –
NC(=O)c1cc([N+](=O)[O-])cc([N+](=O)[O-])c1N1CC1 | 1300 (≈ 328 µg/mL) | 0.34 | 1.3 | 13 | 1.2 | 85 | 281 | 627 | 6.1 | Deaths [16]: 0; Cures [17]: 1; Growth delay [18]: 47 days; Ac [13]: 450 µM; T [14]: >2000 µM; Tc [15]: >2000 µM
NC(=O)c1c([N+](=O)[O-])ccc(N2CC2)c1[N+](=O)[O-] | 2700 (≈ 681 µg/mL) | -0.17 | 27 | 58.2 | 135 | 5.9 | 9.6 | 9.2 | 65.8 | –
O=C(NCCn1ccnc1)c1cc(N2CC2)c([N+](=O)[O-])cc1[N+](=O)[O-] | 1100 (≈ 381 µg/mL) | -0.48 | 0.29 | 1.1 | 0.31 | 41.5 | 105 | 278 | 0.58 | –
CS(=O)(=O)c1cc([N+](=O)[O-])c(C(N)=O)cc1N1CC1 | 780 (≈ 223 µg/mL) | -0.3 | 11 | 22 | 40 | 10 | 19 | 25 | 21.8 | –
CS(=O)(=O)c1cc([N+](=O)[O-])c(N2CC2)cc1C(=O)NCC(O)CO (configuration not stated) | 4150 (≈ 1490 µg/mL) | -0.96 | 84.5 | 281 | 132 | 10 | 26 | 32 | 160 | –
CN(CCN1CCOCC1)C(=O)c1cc(N2CC2)c([N+](=O)[O-])cc1[N+](=O)[O-] | 3300 (≈ 1250 µg/mL) | -0.26 | 1.8 | 8.1 | 1.8 | 21 | 46 | 309 | 13 | –
NC(=O)c1ccc([N+](=O)[O-])c(N2CC2)c1 | 430 (≈ 89.1 µg/mL) | 0.47 | 41.4 | 62.4 | 61.5 | 1.6 | 1.6 | 2.8 | 61 | –
O=C(NCCCN1CCOCC1)c1cc(N2CC2)c([N+](=O)[O-])cc1[N+](=O)[O-] | 1600 (≈ 607 µg/mL) | -1.05 | 0.04 | 0.24 | 0.048 | 122 | 732 | 3310 | 0.15 | –
O=C(NCCCCN1CCOCC1)c1cc(N2CC2)c([N+](=O)[O-])cc1[N+](=O)[O-] | 5600 (≈ 2200 µg/mL) | -0.48 | 0.06 | 0.31 | 0.21 | 93 | 513 | 12170 | 0.3 | –
NC(=O)c1cc(N2CC2)c([N+](=O)[O-])cc1[N+](=O)[O-] [TRETAZICAR] | – | – | – | 1.14 | – | 51.1 | 317 | 947 | 0.64 | logP [2]: 0.14; Cures [19]: 31; Deaths [20]: 12; Growth delay [21]: >87 days; Ac [13]: 23 µM; T [22]: 513 µM; Tc [23]: 252 µM; Ac [24]: 33 µM; T [14]: 1400 µM; Tc [15]: 173 µM
